Among the data in ChEMBL document CHEMBL1155288, “Novel 1,2,3-thiadiazole derivatives as HIV-1 NNRTIs with improved potency: Synthesis and preliminary SAR studies” (Bioorg Med Chem, 2009) are EC50, CC50 and selectivity ratio values, retold here.

The subject of series [1] is Human immunodeficiency virus 1. Put plainly: Antiviral activity against HIV1 3B infected in human MT4 cells after 5 days by MTT assay. It counts as functional, organism-based. Particulars: Human immunodeficiency virus 1, 3B, MT4, 120 h. The gist of the method: (§1)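 MT-4 cells (6 × 10^5 cells/mL) infected with HIV-1 IIIB or HIV-2 ROD at 100–300 CCID50. Serial fivefold compound dilutions were tested in triplicate wells. Viability was read by MTT reduction at 540 and 690 nm on day 5, using the median OD of three wells. EC50 is the concentration giving 50% protection from viral cytopathic effect.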
In general terms: Formazan colour is commonly taken as a measure of viable cells.

Series [2] has as its system Human immunodeficiency virus 2. As to the kind of experiment: Antiviral activity against HIV2 ROD infected in human MT4 cells after 5 days by MTT assay. Particulars: Human immunodeficiency virus 2, ISOLATE ROD, MT4, 120 h. It counts as functional, organism-based. Put shortly:
as §1

Series [3] can be described thus: Cytotoxicity against human MT4 cells after 5 days by MTT assay. The format is cell-based. Put shortly:
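Mock-infected MT-4 cells (6 × 10^5 cells/mL) received serial fivefold compound dilutions in triplicate wells, run in parallel with the infected series. After 5 days, viability was measured by MTT formazan absorbance at 540 and 690 nm, using the median OD of three wells. CC50 is the concentration reducing OD540 of the mock-infected control by 50%.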

Series [4] in a line: Selectivity index, ratio of CC50 for human MT4 cells to EC50 for HIV1 3B. It counts as toxicity, cell-based. Particulars: read-out: Ratio CC50/EC50. Put shortly: (§2)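 Ratio CC50/EC50. CC50 comes from mock-infected MT-4 cells and EC50 from HIV-1 IIIB- or HIV-2 ROD-infected MT-4 cells, both from the same 5-day MTT plates.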
Series [5] in a line: Selectivity index, ratio of CC50 for human MT4 cells to EC50 for HIV2 ROD. The format is toxicity, cell-based. Particulars: read-out: Ratio CC50/EC50. Put shortly:
as §2

Broadly, the EC50 is the concentration giving half of the maximal effect. A low value points to higher potency in that assay. A word on the CC50: it is the concentration giving 50% cytotoxicity. A lower CC50 goes with greater toxicity to the cells. For the compound `O=C(CSc1snnc1-c1ccc(Br)cc1Br)Nc1ccccc1F`, the EC50 in series [1] was 0.14 µM; in series [2], over 27.8 µM. In addition, the CC50 at 120 h in series [3] was at least 27.8 µM. The selectivity ratio in series [4] was over 195; in series [5] it was under 1.

Regarding `COC(=O)c1ccsc1NC(=O)CSc1snnc1-c1ccc(Br)cc1Br`, the figures for the EC50 in series [1] and in series [2] were 4.01 µM and over 228 µM, respectively. In series [3], this compound showed a CC50 at 120 h of over 228 µM. Moreover, the selectivity ratio in series [4] is over 57; in series [5], at least 1.

For the compound `O=C(CSc1snnc1-c1ccc(Br)cc1Br)Nc1ccccc1`, the EC50 in series [1] was 0.54 µM; in series [2], over 24.8 µM. The same compound returned a CC50 at 120 h in series [3] of 24.8 µM. The selectivity ratio is 47 in series [4] and under 1 in series [5].

For the compound `O=C(CSc1snnc1-c1ccc(Br)cc1Br)Nc1ccccn1`, the EC50 in series [1] is 1.17 µM; in series [2] it was over 42.4 µM. In addition, in series [3], the CC50 at 120 h was determined as 42.4 µM. Moreover, the selectivity ratio is 36 in series [4] and under 1 in series [5].

Regarding `Cc1ccc(NC(=O)CSc2snnc2-c2ccc(Br)cc2Br)cc1`, the EC50 in series [1] is 1.52 µM; in series [2], over 24 µM. In series [3], this compound yielded a CC50 at 120 h of 24 µM. For the same compound, the selectivity ratio in series [4] is 16; in series [5], under 1.

For the compound `Cc1cccc(C)c1NC(=O)CSc1snnc1-c1ccc(Br)cc1Br`, the 50% effective concentration (EC50) in series [1] and in series [2] was over 199 µM throughout. In series [3], the CC50 at 120 h is at least 199 µM. Besides, the selectivity ratio in series [4] and in series [5] was under 1 in each case.

On to `CC(=O)c1ccc(NC(=O)CSc2snnc2-c2ccc(Br)cc2Br)c(Br)c1`, for which the values for the EC50 in series [1] and in series [2] were 0.058 µM and over 206 µM, respectively. In series [3], this compound gave a CC50 at 120 h of over 206 µM. Also, the selectivity ratio is over 3550 in series [4] and at least 1 in series [5].

Take `O=C(CSc1snnc1-c1ccc(Br)cc1Br)Nc1ccccc1Cl`: the results for the EC50 in series [1] and in series [2] were 0.083 µM and at least 221 µM, respectively. The compound also returned a CC50 at 120 h in series [3] of over 241 µM. The selectivity ratio in series [4] is over 2900; in series [5], over 1.

Take `Cc1cccc(NC(=O)CSc2snnc2-c2ccc(Br)cc2Br)c1C`: the EC50 in series [1] is 1.44 µM; in series [2] it was over 241 µM. The same compound came in with a CC50 at 120 h in series [3] of 241 µM. The values for the selectivity ratio in series [4] and in series [5] were 166 and under 1, respectively.

As to `O=C(CSc1snnc1-c1ccc(Br)cc1Br)Nc1cccnc1Cl`, the figures for the EC50 in series [1] and in series [2] were 0.0364 µM and over 240 µM, respectively. The compound also came in with a CC50 at 120 h in series [3] of over 240 µM. In addition, the selectivity ratio in series [4] was over 6460; in series [5] it was at least 1.

Turning to `O=C(CSc1snnc1-c1ccc(Br)cc1Br)Nc1ccc(Cl)cc1`, the EC50 is 2.19 µM in series [1] and over 23.3 µM in series [2]. The CC50 at 120 h in series [3] was 23.3 µM. For the same compound, the selectivity ratio was 11 in series [4] and under 1 in series [5].

As to `Cc1ccc(NC(=O)CSc2snnc2-c2ccc(Br)cc2Br)c(Br)c1`, the 50% effective concentration (EC50) in series [1] was 0.22 µM; in series [2] it was over 216 µM. This compound also displayed a CC50 at 120 h in series [3] of over 216 µM. For the same compound, the selectivity ratio in series [4] was over 958; in series [5], at least 1.

Turning to `Cc1ccc2sc(NC(=O)CSc3snnc3-c3ccc(Br)cc3Br)nc2c1`, the EC50 in series [1] and in series [2] was over 23.6 µM each time. The same compound showed a CC50 at 120 h in series [3] of 23.6 µM. Further, the selectivity ratio in series [4] and in series [5] was under 1 throughout.

With `O=C(CSc1snnc1-c1ccc(Br)cc1Br)Nc1ccccc1[N+](=O)[O-]`, the figures for the EC50 in series [1] and in series [2] were 0.04 µM and over 236 µM, respectively. Moreover, the CC50 at 120 h in series [3] is over 236 µM. Besides, the selectivity ratio in series [4] was over 5840; in series [5], at least 1.

Consider `O=C(CSc1snnc1-c1ccc(Br)cc1Br)Nc1nccs1`, for which the EC50 was 4.53 µM in series [1] and over 87.8 µM in series [2]. In series [3], this compound displayed a CC50 at 120 h of 87.8 µM. The selectivity ratio in series [4] was 19; in series [5] it was under 1.

As to `O=C(CSc1snnc1-c1ccc(Br)cc1Br)Nc1ccccc1Br`, the EC50 in series [1] amounted to 0.12 µM; in series [2] it was 172 µM. In series [3], this compound returned a CC50 at 120 h of over 222 µM. The selectivity ratio in series [4] is over 1790; in series [5] it was over 1.

For `Cc1ccc(NC(=O)CSc2snnc2-c2ccc(Br)cc2Br)c([N+](=O)[O-])c1`, the EC50 in series [1] was 0.079 µM; in series [2] it was over 230 µM. The compound also gave a CC50 at 120 h in series [3] of over 230 µM. Further, the selectivity ratio is over 2930 in series [4] and at least 1 in series [5].

Turning to `Cc1ccccc1NC(=O)CSc1snnc1-c1ccc(Br)cc1Br`, the EC50 in series [1] is 0.52 µM; in series [2] it was over 202 µM. Besides, in series [3], it took 202 µM to reach half-maximal cytotoxicity (CC50 at 120 h). The selectivity ratio in series [4] is 381; in series [5], under 1.
